Article PMC12690603 (Chemical Science, 2025)
Non-standard residues stand in square brackets, D forms with d. No end group written: not given here. βAla = NCCC(=O)O

Experiments:
Assay type in all cases: biochemical
human SETD1A = experiment: SETD1A-catalysed methylation of 21-mer H3 peptides; conditions: 21-mer peptide 2 µM, SETD1A 1 µM, SAM 100 µM, pH 8.6, 37 °C, 3 h, n = 2
human SETD7 [1] = target: T1, human SETD7 (Homo sapiens, UniProt Q8WTS6); experiment: SETD7-catalysed methylation of H3 peptides, conversion by MALDI-TOF MS; conditions: SAM 30 µM; for methylation by SETD7 (conversion to methylated product): 13-mer peptide 10 µM, MALDI-TOF MS; for methylation by SETD7 in time-course: within 30 min
T1 sequence (Q8WTS6 1-366): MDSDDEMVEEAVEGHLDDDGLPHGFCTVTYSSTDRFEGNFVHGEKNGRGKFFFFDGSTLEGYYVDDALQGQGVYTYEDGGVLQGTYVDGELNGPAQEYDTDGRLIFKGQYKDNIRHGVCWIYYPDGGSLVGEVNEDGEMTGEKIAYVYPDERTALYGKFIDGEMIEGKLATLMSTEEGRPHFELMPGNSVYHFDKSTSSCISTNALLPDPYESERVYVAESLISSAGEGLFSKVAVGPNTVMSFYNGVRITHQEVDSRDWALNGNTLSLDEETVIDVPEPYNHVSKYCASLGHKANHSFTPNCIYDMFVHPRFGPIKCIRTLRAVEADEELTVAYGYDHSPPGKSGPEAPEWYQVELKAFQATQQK
Procedure, shortened: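 Recombinant human SETD7 (100 nM, 500 nM or 1 µM) was incubated with stapled or linear H3 peptide (10 µM) and SAM (30 µM) in 50 mM HEPES, 0.1 mM EDTA, 1 mM DTT, pH 8, at 37 °C with shaking at 750 rpm. Reactions were quenched with 10% (v/v) TFA at set times. Methylation (+14 Da) was measured by MALDI-TOF MS. % conversion came from peak areas. n = 2, standard deviations.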

human SETD7 [2] = target: T1, human SETD7; experiment: Steady-state kinetics of SETD7-catalysed methylation; conditions: for K m / k cat: peptide 1–150 µM, SETD7 50–300 nM, 10 or 20 min, MALDI-TOF MS, mean ± SD, SD; for K m / k cat / k cat/Km: SAM 30 µM, 37 °C, n = 3; for fold increase of kcat/Km compared to linear H3K4 (1): steady-state kinetics, relative to peptide 1; for k cat/Km: steady-state
Procedure, shortened: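 Recombinant human SETD7 (50–300 nM) added to start reactions containing H3 peptide (1–150 µM series) and SAM (30 µM). Incubated at 37 °C for 10 or 20 min with shaking, then quenched. MALDI-TOF MS was the read-out, with % methylation from integrated […] peak areas. Three independent experiments, SD. kcat/Km values were compared with the linear H3K4 reference peptide.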

[3] = SETD7 500 nM, 50 mM HEPES, 0.1 mM EDTA, 1 mM DTT, pH 8.0, 37 °C, 1 h, n = 2
[4] = SETD7 100 nM, peptide 10 µM, 37 °C, n = 2

Q: What does the source list for “21-mer H3K4: longer linear H3K4 substrate peptide, residues 1–21 [reference compound]”?
A: dimethylated product by SETD1A (human SETD1A): ~9%; methylation by SETD7 (human SETD7 [1]; 21-mer peptide (residues 1–21) 10 µM, SETD7 500 nM, 37 °C, 3 h, n = 2): ~88%

Q: Which results are given for “ARTKQDARKSTGG (also: sidechain bridge or staple (positions not given here)) [Peptide 5]”?
A: methylation by SETD7 (conversion to methylated product) (human SETD7 [1]; SETD7 100 nM, 37 °C, 1 h): ~10%; methylation by SETD7 (conversion to methylated product) (human SETD7 [1]; [3]): fully converted to methylated product; K m (human SETD7 [2]): 12.5 ± 2.77 µM; k cat (human SETD7 [2]): 0.031 ± 0.00233 s⁻¹; fold increase of kcat/Km compared to linear H3K4 (1) (human SETD7 [2]): 10 fold; k cat/Km (human SETD7 [2]): 2500 M⁻¹ s⁻¹

Q: Which “methylation by SETD7 (conversion to methylated product)” value (human SETD7 [1]; [3]) does the source give for “ARTKQEARKSTGG (also: sidechain bridge or staple (positions not given here)) [Peptide 4]” here?
A: ~63%

Q: For “ARTKQTARKSTGG [Peptide 1, reference compound]”, which “methylation/turnover in time-course at low enzyme concentration (in words)” value (human SETD7 [1]; SETD7 100 nM, peptide 10 µM, 37 °C, time-course) is on record?
A: lack of H3K4 (1) methylation

Q: And the “methylation by SETD7 (conversion to methylated product)” value (human SETD7 [1]; [3])?
A: ~56%

Q: What about the K m (human SETD7 [2]) of the same substance?
A: 61.6 ± 12.6 µM

Q: What about the k cat (human SETD7 [2]) of the same substance?
A: 0.014 ± 0.0013 s⁻¹

Q: And the “k cat/Km” value (human SETD7 [2])?
A: 233 M⁻¹ s⁻¹

Q: “AzaRTKQPraARKSTGG (sidechain bridge or staple) [Peptide 3]” was tested. Which “methylation by SETD7 (conversion to methylated product)” value (human SETD7 [1]; SETD7 1 µM, 37 °C, 3 h) did it give?
A: ~95%

Q: What about the K m (human SETD7 [2]) of the same substance?
A: 36.2 ± 7.54 µM

Q: And the k cat (human SETD7 [2])?
A: 0.0598 ± 0.0065 s⁻¹

Q: And the “fold increase of kcat/Km compared to linear H3K4 (1)” value (“fold increase of kcat/Km” below) (human SETD7 [2])?
A: 7 fold

Q: And the “k cat/Km” value (human SETD7 [2])?
A: 1650 M⁻¹ s⁻¹

Q: For “CRTKQCARKSTGG (also: sidechain bridge or staple (positions not given here)) [Peptide 2]”, which “methylation by SETD7 (conversion to methylated product)” value (human SETD7 [1]; SETD7 1 µM, 37 °C, 3 h) is on record?
A: ~86%

Q: “D-ARTKQEARKSTGG (sidechain bridge or staple) [Peptide 6]” was tested. Which “methylation by SETD7 (conversion to methylated product)” value (human SETD7 [1]; SETD7 100 nM, 37 °C, 1 h) did it give?
A: ~89%

Q: And the “methylation by SETD7 in time-course” value (human SETD7 [1]; [4])?
A: ~90%

Q: What about the K m (human SETD7 [2]) of the same substance?
A: 10.4 ± 1.88 µM

Q: And the k cat (human SETD7 [2])?
A: 0.23 ± 0.014 s⁻¹

Q: And the “fold increase of kcat/Km” value (human SETD7 [2])?
A: 97 fold

Q: What about the “k cat/Km” value (human SETD7 [2]) of the same substance?
A: 22200 M⁻¹ s⁻¹

Q: With “FRTKQEARKSTGG (also: sidechain bridge or staple (positions not given here)) [Peptide 9]” as the substance, how does the “methylation by SETD7 (conversion to methylated product)” value (human SETD7 [1]; SETD7 100 nM, 37 °C, 1 h) read?
A: ~62%

Q: What about the K m (human SETD7 [2]) of the same substance?
A: 34.6 ± 9.78 µM

Q: What about the k cat (human SETD7 [2]) of the same substance?
A: 0.0493 ± 0.00517 s⁻¹

Q: And the “fold increase of kcat/Km” value (human SETD7 [2])?
A: 6 fold

Q: What about the “k cat/Km” value (human SETD7 [2]) of the same substance?
A: 1430 M⁻¹ s⁻¹

Q: How did the “methylation by SETD7 (conversion to methylated product)” value (human SETD7 [1]; SETD7 1 µM, 37 °C, 3 h) turn out when “GGRTKQEARKSTGG (also: sidechain bridge or staple (positions not given here)) [Peptide 13]” was run?
A: ~91%

Q: “GRTKETARKSTGG (also: sidechain bridge or staple (positions not given here)) [Peptide 14]” was tested. Which “methylation by SETD7 (conversion to methylated product)” value (human SETD7 [1]; SETD7 1 µM, 37 °C, 3 h) did it give?
A: < 5%

Q: For “GRTKQEARKSTGG (also: sidechain bridge or staple (positions not given here)) [Peptide 7]”, which “methylation by SETD7 (conversion to methylated product)” value (human SETD7 [1]; SETD7 100 nM, 37 °C, 1 h) is on record?
A: ~96%

Q: And the “methylation by SETD7 in time-course” value (human SETD7 [1]; [4])?
A: ~90%

Q: And the K m (human SETD7 [2])?
A: 1.84 ± 0.27 µM

Q: What about the k cat (human SETD7 [2]) of the same substance?
A: 0.046 ± 0.00283 s⁻¹

Q: What about the “fold increase of kcat/Km” value (human SETD7 [2]) of the same substance?
A: 110 fold

Q: What about the “k cat/Km” value (human SETD7 [2]) of the same substance?
A: 25000 M⁻¹ s⁻¹

Q: For GRTKQEARKSTGG [Peptide 16], which “methylation by SETD7 (conversion to methylated product)” value (human SETD7 [1]; SETD7 1 µM, 37 °C, 3 h) is on record?
A: ~40%

Q: For “GRTKQTERKSTGG (also: sidechain bridge or staple (positions not given here)) [Peptide 15]”, which “methylation by SETD7 (conversion to methylated product)” value (human SETD7 [1]; SETD7 1 µM, 37 °C, 3 h) is on record?
A: ~11%

Q: “RTKQEARKSTGG (also: sidechain bridge or staple (positions not given here)) [Peptide 12]” was tested. Which “methylation by SETD7 (conversion to methylated product)” value (human SETD7 [1]; SETD7 1 µM, 37 °C, 3 h) did it give?
A: ~75%

Q: Which “methylation by SETD7 (conversion to methylated product)” value (human SETD7 [1]; SETD7 100 nM, 37 °C, 1 h) does the source give for “VRTKQEARKSTGG (also: sidechain bridge or staple (positions not given here)) [Peptide 8]” here?
A: ~64%

Q: And the K m (human SETD7 [2])?
A: 34.1 ± 7.76 µM

Q: What about the k cat (human SETD7 [2]) of the same substance?
A: 0.0423 ± 0.00433 s⁻¹

Q: And the “fold increase of kcat/Km” value (human SETD7 [2])?
A: 5 fold

Q: And the “k cat/Km” value (human SETD7 [2])?
A: 1230 M⁻¹ s⁻¹

Q: With “[βAla]RTKQEARKSTGG (also: sidechain bridge or staple (positions not given here)) [Peptide 11]” as the substance, how does the “methylation by SETD7 (conversion to methylated product)” value (human SETD7 [1]; SETD7 100 nM, 37 °C, 1 h) read?
A: ~48%

Q: What about the K m (human SETD7 [2]) of the same substance?
A: 17.7 ± 3.15 µM

Q: What about the k cat (human SETD7 [2]) of the same substance?
A: 0.0495 ± 0.00317 s⁻¹

Q: And the “fold increase of kcat/Km” value (human SETD7 [2])?
A: 12 fold

Q: And the “k cat/Km” value (human SETD7 [2])?
A: 2830 M⁻¹ s⁻¹
